# Measured values pooled from the literature.
# Compare with care: the assays were run in different laboratories.
# Target: Mitogen-activated protein kinase 1 (MAPK1, Homo sapiens, UniProt P28482)
Structure (SMILES),effect on,mode,method,tested at,measurement,value
C[C@@H](O)[C@H](N)C(=O)N1CCC[C@H]1C(=O)N1CCC[C@H]1C(=O)N[C@H](C(N)=O)[C@@H](C)O,enzyme activity,inhibitor,,30 µM,inhibition,-2%
O=C(Nc1cccnn1)N1CCN([C@@H]2CCOc3cc(C(F)(F)F)ccc32)CC1,enzyme activity,inhibitor,,20 µM,inhibition,-4%
COc1ncccc1-c1cnn2ccc(N3CCN(C(=O)OC(C)C)CC3)nc12,binding,,competition with immobilised ligand,1 µM,remaining binding,100%
Cn1cncc1[C@@](O)(COc1ccc(C#N)cc1-c1ccc(OC(F)(F)F)cc1)c1ccc(C#N)cc1,cell-free assay,,competition with immobilised ligand,1 µM,remaining binding,91%
CNC1(c2ccccc2Cl)CCCCC1=O (racemic),enzyme activity,inhibitor,,30 µM,inhibition,2%
Cc1ncc(C)n2nc(/C=C/c3nc(N4CCCC4)cc(N4CCOCC4)n3)nc12,enzyme activity,inhibitor,,10 µM,inhibition,7%
O=c1[nH]c2ccccc2n1C1CCN(Cc2ccc(-c3[nH]c4cc5ncnc5cc4nc3-c3ccccc3)cc2)CC1,cell-free assay,,,0.5 µM,remaining signal,112%
Nc1ncc(-c2nc(N3CCOCC3)nc(N3CCOCC3)n2)c(C(F)F)n1,binding,,competition with immobilised ligand,10 µM,remaining binding,98%
N#CC1(c2ccccn2)CCN(Cc2cc(C(=O)O)c(=O)n3ccccc23)CC1,cell-free assay,,competition with immobilised ligand,1 µM,remaining binding,100%
Cc1nn(C)cc1-c1nc2c(N3CCN(Cc4ccc(Cl)cc4)CC3)c(Cl)cnc2[nH]1,binding,,competition with immobilised ligand,1 µM,remaining binding,100%
Cn1cc(-c2cc(F)cc(N3CCn4c(cc5c4CCCC5)C3=O)c2CO)cc(Nc2ccc(N3CCN(C4COC4)CC3)cn2)c1=O,enzyme activity,inhibitor,,0.1 µM,inhibition,4%
C#Cc1n[nH]c2c(-c3cn(C(C)c4ccccn4)c(=O)[nH]c3=O)cc(F)cc12 (stereo not drawn),enzyme activity,inhibitor,,1 µM,inhibition,7.2%
CC(C)(C)c1cc(C=C(C#N)C#N)cc(Br)c1O,enzyme activity,inhibitor,,0.5 µM,remaining activity,91.3%
Cn1cc(-c2cccc(N3CCc4c(sc5c4CC(C)(C)C5)C3=O)c2CO)cc(Nc2ccncn2)c1=O,enzyme activity,inhibitor,,1 µM,inhibition,-1%
C#Cc1n[nH]c2c(-c3cn([C@@H](C)c4ccccc4)c(=O)[nH]c3=O)cc(F)cc12,enzyme activity,inhibitor,,0.1 µM,inhibition,0.5%
